CHRM4 antagonist: human M4 muscarinic receptor antagonists, primary screen, CHO cells, Fluo-8 calcium fluorescence; CHO-hM4 cells, ACh EC80; inhibition, % at 3 µM; 360,000 tested, 0.73% active;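 active = inhibition above its plate's cutoff, the mean inhibition of sample wells plus 3 SD, cut at about 27% in these data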;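 note: 0% = acetylcholine EC80 with DMSO and 100% = DMSO without agonist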
Target sequence (P08173 whole entry, looked up): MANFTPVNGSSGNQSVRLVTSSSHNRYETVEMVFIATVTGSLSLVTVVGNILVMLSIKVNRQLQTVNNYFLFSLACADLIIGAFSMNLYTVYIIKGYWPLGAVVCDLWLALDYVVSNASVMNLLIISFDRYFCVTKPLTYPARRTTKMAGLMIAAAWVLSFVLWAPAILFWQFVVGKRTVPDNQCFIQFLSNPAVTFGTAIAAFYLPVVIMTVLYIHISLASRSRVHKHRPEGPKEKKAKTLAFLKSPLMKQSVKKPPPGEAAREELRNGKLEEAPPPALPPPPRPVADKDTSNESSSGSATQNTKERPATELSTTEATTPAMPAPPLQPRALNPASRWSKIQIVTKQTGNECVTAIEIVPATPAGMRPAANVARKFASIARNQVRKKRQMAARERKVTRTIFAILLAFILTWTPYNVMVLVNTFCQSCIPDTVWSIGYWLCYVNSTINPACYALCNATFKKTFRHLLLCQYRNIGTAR
CHRM5 PAM: human M5 muscarinic receptor positive allosteric modulators, primary screen, CHO-K1 cells, Fluo-8 calcium fluorescence. AID 624038, 2012. activation, % at 3 µM. Muscarinic acetylcholine receptor M5 (Homo sapiens), P08912. CHO-K1 hM5, ACh EC20 PAM; 0% = ACh EC20, 100% = ACh EC100. 360,000 tested, 0.3% active;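 active = activation above the run cutoff, the mean activation of all test compounds plus 3 SD, cut at about 18% in these data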
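Test system: CHO-K1 hM5 cells / Doses: single-point, 3 µM nominal / Times: Post-acetylcholine fluorescence recording 140 s / Technique: Fluo-8 calcium fluorescence / Measure: Max/basal fluorescence ratio as % of EC20–EC100 ACh window / Benchmarks: low control EC20 acetylcholine (0%), high control EC100 acetylcholine (100%) / Replicates: one well per compound, no replicates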
CHRM4 PAM: human M4 muscarinic receptor positive allosteric modulators, primary screen, CHO-K1 cells, Fluo-8 calcium fluorescence; AID 624126, 2012; Muscarinic acetylcholine receptor M4 (Homo sapiens), P08173; activation, % at 3 µM; 360,000 tested, 0.4% active; CHO-K1 hM4/Gqi5, ACh EC20; 0% = ACh EC20, 100% = maximal ACh;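 active = activation above its plate's cutoff, the mean activation of sample wells plus 3 SD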
M5 antag: human M5 muscarinic receptor antagonists, primary screen, CHO cells, Fluo-8 calcium fluorescence. inhibition, % at 3 µM. Muscarinic acetylcholine receptor M5 (Homo sapiens), P08912. 360,000 tested, 0.59% active. CHO-hM5 cells, ACh EC80;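 active = inhibition above a per-plate cutoff, the mean of that plate's test compounds plus 3 SD, cut at about 27% in these data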;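 note: 0% = acetylcholine EC80 with DMSO and 100% = DMSO without agonist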
CHRM4 agonist: human M4 muscarinic receptor agonists, primary screen, CHO-K1 cells, Fluo-8 calcium fluorescence. Muscarinic acetylcholine receptor M4 (Homo sapiens), P08173. CHO-K1 hM4/Gqi5; vehicle 0%, full acetylcholine response 100%. activation, % at 3 µM. 360,000 tested, 0.14% active. AID 624127, 2012;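 active = activation above the run mean over all test wells plus 3 SD, cut at about 32% in these data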;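 note: peak over basal fluorescence ratio per well then scaled between controls; 0% = DMSO wells and 100% = acetylcholine at EC100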
CHRM5 agonist: human M5 muscarinic receptor agonists, primary screen, CHO-K1 cells, Fluo-8 calcium fluorescence; Muscarinic acetylcholine receptor M5 (Homo sapiens), P08912; AID 624037, 2012; activation, % at 3 µM; 360,000 tested, 0.19% active; CHO-K1 hM5 cells; 0% DMSO wells, 100% maximal acetylcholine response;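 active = activation above the run's mean over test compounds plus 3 SD, cut at about 23% in these data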;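 note: signal is peak over basal fluorescence ratio across the kinetic read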
Starred values were filed as active, the others as inactive; ! = not confirmed by another sample. A selection: hits, their analogues and other compounds. The true share with any hit is near 1.9%.

SMILES | CHRM4 antagonist | CHRM5 PAM | CHRM4 PAM | M5 antag | CHRM4 agonist | CHRM5 agonist
CCc1ccc(C2CC(c3ccccc3Cl)Nc3nc(N)nn32)cc1 (stereo not given) | 1.3 | -4.6 | 8.7 | 3.0 | 12.6 | 24.5*
CCCCNc1nc(NCc2ccccc2)nc2ccccc12 | 90.0* | -24.8 | -17.9 | 82.2* | 105.4* | 80.1*
c1ccc(Cn2c(-c3ccccc3)c[n+]3c2SCCC3)cc1 | 96.5* | -27.8 | -16.1 | 96.2* | 0.2 | -18.4
CCCN1CCN(C(=O)c2cc3c(s2)-c2ccccc2OC3)CC1 | -1.7 | 0.3 | 2.3 | -0.6 | 2.7 | -1.3
Cc1c(NC(=O)c2cc(-n3cnnc3)ccc2Cl)cccc1-c1nc2ccccc2s1 | 4.5 | -11.2 | -6.4 | 3.6 | 13.5 | 0.4
Cc1noc(C)c1S(=O)(=O)NC(=O)C1(C)CCN1C(=O)Cc1ccc(-c2ccccc2)cc1 (stereo not given) | -4.0 | -1.5 | -2.8 | -3.6 | 0.8 | 0.5
S=C1NC[C@H](Cc2cccc3ccccc23)N1CC1CCCCC1 | -4.2 | 6.8 | 9.6 | 5.5 | 4.2 | -1.1
CC(C)Cn1c(N)c(C(=O)COC(=O)CCc2nc3ccccc3c(=O)[nH]2)c(=O)n(C)c1=O | 4.2 | -12.7 | 7.0 | 6.3 | 13.2 | 5.1
NC(=O)N1c2ccccc2C=Cc2ccccc21 | -19.2 | -1.9 | 6.7 | -4.3 | 1.5 | 1.1
Cc1ccc(Nc2nc3ccccc3nc2Nc2c(C)n(C)n(-c3ccccc3)c2=O)cc1 | -5.4 | 23.4* | 11.7 | -11.5 | 1.3 | 3.0
N=c1c2ccccc2nc2n1CCCCC2 | 13.3 | -13.5 | -13.8 | 9.6 | 0.0 | -2.3
S=C1NCN(Cc2ccccc2)CN1C1CCCCC1 | -0.3 | 20.8* | -0.1 | -8.9 | 0.8 | -0.8
CCCCNC(=O)C1C(c2ccc(C(F)(F)F)cc2)=Nc2ccccc2N1C(=O)C1CCN(C(C)=O)CC1 (stereo not given) | -1.9 | 7.0 | 2.8 | -0.1 | 5.4 | 3.2
CCOC(=O)c1ccc(N=c2sc(C(=O)OC)cc(=O)n2CCCN2CCOCC2)cc1 | 52.2*! | -7.6 | -12.8 | 3.0 | 2.1 | -1.1
CCCCCCCC1CC(=O)C=C(C)C1C(=O)OCC (stereo not given) | -0.6 | -4.2 | 11.7* | 14.1 | -0.6 | -3.9
O=C(NCC1CCCO1)c1ccc(Cl)c(NS(=O)(=O)c2ccc(F)cc2)c1 (stereo not given) | 0.2 | 3.4 | 1.6 | 1.1 | 0.8 | -1.1
O=C(O)c1ccccc1Cc1nc2cc(Cl)ccc2c(=O)[nH]1 | 8.5 | 5.6 | -4.3 | 12.8 | -0.5 | 1.7
OC(CCCN1CCCCC1)(c1ccccc1)c1ccccc1 | 47.2* | -17.9 | -17.7 | 24.2 | 0.6 | -1.3
CCCc1cc(C(=O)OC)c2ccccc2n1 | 7.8 | 4.8 | -7.9 | -2.6 | 0.2 | -1.1
O=C(Cc1ccc(Cl)cc1)Nc1ccccc1C(=O)N1CCCCC1 | 2.7 | -11.7 | -2.9 | 27.6* | 1.1 | -0.1
O=C(O)/C=C/C(=O)N1CCN(C(c2ccccc2)c2ccccc2)CC1 | 29.5* | -33.0 | -36.5 | 26.9* | 0.7 | -17.2
NC(=O)c1c(NC(=O)Cn2cnc([N+](=O)[O-])n2)sc2c1CCCC2 | 27.7* | -4.4 | 3.1 | 15.2 | 3.5 | -1.3
O=C(CCCN1C(=O)C(=Cc2ccc3c(c2)OCO3)SC1=S)Nc1ccc(C(=O)O)c(O)c1 | -24.1 | 0.6 | 8.1 | -6.1 | -1.5 | 2.0
Cc1nccn1-c1c2c(c(C#N)c3nc4ccccc4n13)CCCC2 | -4.5 | 4.0 | 6.3 | 4.2 | 0.9 | -1.1

From PubChem BioAssay
